Test results published in ChEMBL document CHEMBL1141691, “Synthesis and antibacterial activity of the C-7 side chain of 3-aminoquinazolinediones” (Bioorg Med Chem Lett, 2008).
In brackets after ≈: the same amount, converted by molar mass.

Test system: Escherichia coli
Assay: Antibacterial activity against wild-type Escherichia coli MC4100 by microbroth dilution susceptibility assay
Type: functional
How it was run: (§1)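 MIC determined by standard broth microdilution following CLSI (formerly NCCLS) guidelines. Value is the lowest concentration inhibiting bacterial growth.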

Compound	MIC
Cc1c(N2CCC(C3(N)CC3)C2)c(F)cc2c(=O)n(N)c(=O)n(C3CC3)c12 (configuration not stated)	2 µg/mL (≈ 5.36 µM)
Cc1c(N2CCC(C(N)c3ccccc3)C2)c(F)cc2c(=O)n(N)c(=O)n(C3CC3)c12 (configuration not stated)	4 µg/mL (≈ 9.45 µM)
Cc1c(N2CCCCC2)c(F)cc2c(=O)n(N)c(=O)n(C3CC3)c12	> 64 µg/mL
Cc1c(N2CCNCC2)c(F)cc2c(=O)n(N)c(=O)n(C3CC3)c12	4 µg/mL (≈ 12 µM)
Cc1c(N2CCCC2)c(F)cc2c(=O)n(N)c(=O)n(C3CC3)c12	16 µg/mL (≈ 50.3 µM)
Cc1c(N2CC[C@@H]([C@@H](C)N)C2)c(F)cc2c(=O)n(N)c(=O)n(C3CC3)c12	2 µg/mL (≈ 5.53 µM)
CCC(N)C1CCN(c2c(F)cc3c(=O)n(N)c(=O)n(C4CC4)c3c2C)C1 (configuration not stated)	8 µg/mL (≈ 21.3 µM)
Cc1c(N2CCC(CCN)C2)c(F)cc2c(=O)n(N)c(=O)n(C3CC3)c12 (configuration not stated)	16 µg/mL (≈ 44.3 µM)
Cc1c(N2CCC2)c(F)cc2c(=O)n(N)c(=O)n(C3CC3)c12	> 64 µg/mL

Test system: Escherichia coli
Assay: Antibacterial activity against TolC knock-out Escherichia coli by microbroth dilution susceptibility assay
Type: functional
How it was run: as §1

Compound	MIC
Cc1c(N2CCC(C3(N)CC3)C2)c(F)cc2c(=O)n(N)c(=O)n(C3CC3)c12 (configuration not stated)	0.03 µg/mL (≈ 0.0803 µM)
Cc1c(N2CCC(C(N)c3ccccc3)C2)c(F)cc2c(=O)n(N)c(=O)n(C3CC3)c12 (configuration not stated)	0.06 µg/mL (≈ 0.142 µM)
Cc1c(N2CCCCC2)c(F)cc2c(=O)n(N)c(=O)n(C3CC3)c12	0.25 µg/mL (≈ 0.752 µM)
Cc1c(N2CCNCC2)c(F)cc2c(=O)n(N)c(=O)n(C3CC3)c12	1 µg/mL (≈ 3 µM)
Cc1c(N2CCCC2)c(F)cc2c(=O)n(N)c(=O)n(C3CC3)c12	0.13 µg/mL (≈ 0.408 µM)
Cc1c(N2CC[C@@H]([C@@H](C)N)C2)c(F)cc2c(=O)n(N)c(=O)n(C3CC3)c12	0.13 µg/mL (≈ 0.36 µM)
CCC(N)C1CCN(c2c(F)cc3c(=O)n(N)c(=O)n(C4CC4)c3c2C)C1 (configuration not stated)	0.13 µg/mL (≈ 0.346 µM)
Cc1c(N2CCC(CCN)C2)c(F)cc2c(=O)n(N)c(=O)n(C3CC3)c12 (configuration not stated)	0.5 µg/mL (≈ 1.38 µM)
Cc1c(N2CCC2)c(F)cc2c(=O)n(N)c(=O)n(C3CC3)c12	2 µg/mL (≈ 6.57 µM)

Test system: Enterococcus faecalis
Assay: Antibacterial activity against Enterococcus faecalis MGH-2 by microbroth dilution susceptibility assay
Type: functional
How it was run: as §1

Compound	MIC
Cc1c(N2CCC(C3(N)CC3)C2)c(F)cc2c(=O)n(N)c(=O)n(C3CC3)c12 (configuration not stated)	0.13 µg/mL (≈ 0.348 µM)
Cc1c(N2CCC(C(N)c3ccccc3)C2)c(F)cc2c(=O)n(N)c(=O)n(C3CC3)c12 (configuration not stated)	0.25 µg/mL (≈ 0.59 µM)
Cc1c(N2CCCCC2)c(F)cc2c(=O)n(N)c(=O)n(C3CC3)c12	4 µg/mL (≈ 12 µM)
Cc1c(N2CCNCC2)c(F)cc2c(=O)n(N)c(=O)n(C3CC3)c12	32 µg/mL (≈ 96 µM)
Cc1c(N2CCCC2)c(F)cc2c(=O)n(N)c(=O)n(C3CC3)c12	2 µg/mL (≈ 6.28 µM)
Cc1c(N2CC[C@@H]([C@@H](C)N)C2)c(F)cc2c(=O)n(N)c(=O)n(C3CC3)c12	0.5 µg/mL (≈ 1.38 µM)
CCC(N)C1CCN(c2c(F)cc3c(=O)n(N)c(=O)n(C4CC4)c3c2C)C1 (configuration not stated)	0.25 µg/mL (≈ 0.666 µM)
Cc1c(N2CCC(CCN)C2)c(F)cc2c(=O)n(N)c(=O)n(C3CC3)c12 (configuration not stated)	4 µg/mL (≈ 11.1 µM)
Cc1c(N2CCC2)c(F)cc2c(=O)n(N)c(=O)n(C3CC3)c12	64 µg/mL (≈ 210 µM)
O=C(O)c1cn(C2CC2)c2cc(N3CCNCC3)c(F)cc2c1=O [CIPROFLOXACIN]	0.4 µg/mL (≈ 1.21 µM)

Test system: Staphylococcus aureus
Assay: Antibacterial activity against Staphylococcus aureus 29213 by microbroth dilution susceptibility assay
Type: functional
How it was run: as §1

Compound	MIC
Cc1c(N2CCC(C3(N)CC3)C2)c(F)cc2c(=O)n(N)c(=O)n(C3CC3)c12 (configuration not stated)	0.25 µg/mL (≈ 0.669 µM)
Cc1c(N2CCC(C(N)c3ccccc3)C2)c(F)cc2c(=O)n(N)c(=O)n(C3CC3)c12 (configuration not stated)	0.13 µg/mL (≈ 0.307 µM)
Cc1c(N2CCCCC2)c(F)cc2c(=O)n(N)c(=O)n(C3CC3)c12	4 µg/mL (≈ 12 µM)
Cc1c(N2CCNCC2)c(F)cc2c(=O)n(N)c(=O)n(C3CC3)c12	32 µg/mL (≈ 96 µM)
Cc1c(N2CCCC2)c(F)cc2c(=O)n(N)c(=O)n(C3CC3)c12	1 µg/mL (≈ 3.14 µM)
Cc1c(N2CC[C@@H]([C@@H](C)N)C2)c(F)cc2c(=O)n(N)c(=O)n(C3CC3)c12	0.5 µg/mL (≈ 1.38 µM)
CCC(N)C1CCN(c2c(F)cc3c(=O)n(N)c(=O)n(C4CC4)c3c2C)C1 (configuration not stated)	0.5 µg/mL (≈ 1.33 µM)
Cc1c(N2CCC(CCN)C2)c(F)cc2c(=O)n(N)c(=O)n(C3CC3)c12 (configuration not stated)	4 µg/mL (≈ 11.1 µM)
Cc1c(N2CCC2)c(F)cc2c(=O)n(N)c(=O)n(C3CC3)c12	32 µg/mL (≈ 105 µM)
O=C(O)c1cn(C2CC2)c2cc(N3CCNCC3)c(F)cc2c1=O [CIPROFLOXACIN]	0.5 µg/mL (≈ 1.51 µM)

Test system: Streptococcus pyogenes
Assay: Antibacterial activity against Streptococcus pyogenes C203 by microbroth dilution susceptibility assay
Type: functional
How it was run: as §1

Compound	MIC
Cc1c(N2CCC(C3(N)CC3)C2)c(F)cc2c(=O)n(N)c(=O)n(C3CC3)c12 (configuration not stated)	0.03 µg/mL (≈ 0.0803 µM)
Cc1c(N2CCC(C(N)c3ccccc3)C2)c(F)cc2c(=O)n(N)c(=O)n(C3CC3)c12 (configuration not stated)	0.03 µg/mL (≈ 0.0708 µM)
Cc1c(N2CCCCC2)c(F)cc2c(=O)n(N)c(=O)n(C3CC3)c12	4 µg/mL (≈ 12 µM)
Cc1c(N2CCNCC2)c(F)cc2c(=O)n(N)c(=O)n(C3CC3)c12	4 µg/mL (≈ 12 µM)
Cc1c(N2CCCC2)c(F)cc2c(=O)n(N)c(=O)n(C3CC3)c12	1 µg/mL (≈ 3.14 µM)
Cc1c(N2CC[C@@H]([C@@H](C)N)C2)c(F)cc2c(=O)n(N)c(=O)n(C3CC3)c12	0.06 µg/mL (≈ 0.166 µM)
CCC(N)C1CCN(c2c(F)cc3c(=O)n(N)c(=O)n(C4CC4)c3c2C)C1 (configuration not stated)	0.03 µg/mL (≈ 0.0799 µM)
Cc1c(N2CCC(CCN)C2)c(F)cc2c(=O)n(N)c(=O)n(C3CC3)c12 (configuration not stated)	0.125 µg/mL (≈ 0.346 µM)
Cc1c(N2CCC2)c(F)cc2c(=O)n(N)c(=O)n(C3CC3)c12	64 µg/mL (≈ 210 µM)
O=C(O)c1cn(C2CC2)c2cc(N3CCNCC3)c(F)cc2c1=O [CIPROFLOXACIN]	2 µg/mL (≈ 6.04 µM)

Test system: not listed separately
Assay: Inhibition of Escherichia coli DNA gyrase

Compound	IC50
Cc1c(N2CCC(C3(N)CC3)C2)c(F)cc2c(=O)n(N)c(=O)n(C3CC3)c12 (configuration not stated)	800 nM
Cc1c(N2CCC(C(N)c3ccccc3)C2)c(F)cc2c(=O)n(N)c(=O)n(C3CC3)c12 (configuration not stated)	260 nM
Cc1c(N2CCCCC2)c(F)cc2c(=O)n(N)c(=O)n(C3CC3)c12	6300 nM
Cc1c(N2CCNCC2)c(F)cc2c(=O)n(N)c(=O)n(C3CC3)c12	3100 nM
Cc1c(N2CCCC2)c(F)cc2c(=O)n(N)c(=O)n(C3CC3)c12	1900 nM
Cc1c(N2CC[C@@H]([C@@H](C)N)C2)c(F)cc2c(=O)n(N)c(=O)n(C3CC3)c12	300 nM
CCC(N)C1CCN(c2c(F)cc3c(=O)n(N)c(=O)n(C4CC4)c3c2C)C1 (configuration not stated)	400 nM
Cc1c(N2CCC(CCN)C2)c(F)cc2c(=O)n(N)c(=O)n(C3CC3)c12 (configuration not stated)	1200 nM
Cc1c(N2CCC2)c(F)cc2c(=O)n(N)c(=O)n(C3CC3)c12	12500 nM
